Sampled rows, rich in hits. Any-hit rate of the full collection: about 4%.
ERb coact inh = inhibitors of ERβ-SRC1 coactivator interaction, primary screen, biochemical, TR-FRET, ERβ LBD, SRC-1 peptide | 86,000 compounds, 1.3% hits | Estrogen receptor beta (Homo sapiens), Q92731 | AID 633, 2007 | TR-FRET ER-beta LBD / SRC1-Cy5 peptide binding; receptor agonist-loaded with 1 µM estradiol | inhibition, % at 25.6 µM;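 active = compounds whose percent inhibition of the receptor-coactivator binding signal exceeds about 50% in the single-dose screen, limit read from the data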
FAK blocker = FAK kinase inhibitors, primary screen, biochemical | biochemical FAK kinase activity assay | inhibition, %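 (tested at 7 µM)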 | 97,000 compounds, 0.84% hits | AID 727, 2007; in the data active = inhibition above about 19%
ERa SRC1 inh = ERα–SRC-1 coactivator interaction inhibitors, primary screen, biochemical, TR-FRET, ERα LBD, estradiol-bound | Estrogen receptor (Homo sapiens), P03372 | TR-FRET ER-alpha LBD / SRC-1 peptide | inhibition, % at 25.6 µM | 86,000 compounds, 1.7% hits; in the data active = inhibition above about 50%
Smad3 inh = Smad3/FoxH1 peptide binding inhibitors, primary screen, biochemical, TR-FRET. 88,000 compounds, 0.29% hits. AID 630, 2007. inhibition, % at 25 µM. Mothers against decapentaplegic homolog 3 (Homo sapiens), P84022. TR-FRET Smad3/Dy647-FoxH1 peptide binding, europium anti-His;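 active = compounds that reduce the energy-transfer binding signal between the protein and its labelled peptide by more than half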
Target sequence (P84022 whole entry, looked up): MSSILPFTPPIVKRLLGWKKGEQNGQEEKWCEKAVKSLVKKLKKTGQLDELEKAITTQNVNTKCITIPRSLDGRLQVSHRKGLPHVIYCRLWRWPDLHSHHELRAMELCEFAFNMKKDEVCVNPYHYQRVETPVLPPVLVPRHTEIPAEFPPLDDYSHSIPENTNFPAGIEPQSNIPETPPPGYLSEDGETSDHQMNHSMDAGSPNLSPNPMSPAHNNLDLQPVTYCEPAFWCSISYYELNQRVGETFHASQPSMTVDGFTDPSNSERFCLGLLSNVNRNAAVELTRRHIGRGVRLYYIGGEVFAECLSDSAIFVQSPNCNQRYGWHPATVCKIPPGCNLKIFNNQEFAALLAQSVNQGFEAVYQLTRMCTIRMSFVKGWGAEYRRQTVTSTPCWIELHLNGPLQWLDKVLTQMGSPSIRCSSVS
HIV Rev-RRE inh = HIV-1 Rev-RRE binding inhibitors, primary screen, biochemical, FRET, protein-RNA interaction; Rev peptide-RRE RNA binding; inhibition, % at 8 µM; 97,000 compounds, 0.79% hits;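 active = inhibition above the screen-wide mean plus 3 SD, cut at about 35% in these data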
Target sequence (P05866 whole entry, looked up): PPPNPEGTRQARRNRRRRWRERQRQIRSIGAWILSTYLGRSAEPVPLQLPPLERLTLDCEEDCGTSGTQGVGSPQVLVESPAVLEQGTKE
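Probe or stimulus: fluorescein-Rev peptide as binding partner; assay system: Cy5-tagged RRE RNA duplex with fluorescein-tagged Rev peptide; timing: 5 min compound–RNA preincubation, then 15 min with peptide, 25 °C; medium: HEPES pH 7.5 buffer with KCl, MgCl2, NaCl and EDTA; signal: fluorescein-to-Cy5 FRET, 480 nm excitation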
ERa coact pot = enhancers of ERα–SRC-1 coactivator binding, primary screen, biochemical, TR-FRET, ERα LBD, low estradiol; TR-FRET ERalpha-LBD/SRC-Cy5 coactivator binding, 2 h; 100 = basal binding, no effect; Estrogen receptor (Homo sapiens), P03372; coactivator binding (% of control), % at 25.6 µM; 86,000 compounds, 1.3% hits; in the data active = activity above about 200%;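 note: binding measured in presence of low estradiol as agonist stimulus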
A number is an active result; i = inactive; nt = no result given; [ ] = remark or other dose.

SMILES | ERb coact inh | FAK blocker | ERa SRC1 inh | Smad3 inh | HIV Rev-RRE inh | ERa coact pot
COc1ccc(C(=O)Nc2ccccc2-c2nnn(CC(=O)NCc3ccco3)n2)cc1 | i | i | i | i | i | 209.9
CCn1cc(SCC(=O)NCc2ccc3c(c2)OCO3)c2ccccc21 | 53 | nt | i | i | nt | i
COc1ccc2c3c([nH]c2c1)[C@H]1C[C@@H]2[C@H](C[C@@H](O)[C@H](OC)[C@H]2C(=O)O)CN1CC3 | nt | nt | nt | i | nt | nt
c1cncc(Oc2cccc(Oc3cccnc3)c2)c1 | 97.8[fluorescence artefact?] | i | i | i | i | i
N#Cc1nc(-c2ccc(OCc3ccccc3)cc2)oc1N1CCOCC1 | i | i | i | i | i | i
O=C(NCCn1ccc2ccccc21)c1ccc(S(=O)(=O)N2CCCCC2)cc1 | i | nt | i | 59 | nt | i
Cc1ccc(Nc2nc(N)nc(CSc3nnnn3-c3ccccc3)n2)cc1 | i | i | 61.8[fluorescence artefact?] | i | i | 218.5[fluorescence artefact?]
CC(=O)N1CCc2c(sc(NC(=O)c3ccc4c(c3)OCCO4)c2C#N)C1 | i | nt | i | i | nt | i
O=C(O)CCCN1CCCCC1 | nt | nt | nt | i | nt | nt
COc1cc(NC(=O)c2ccc(Br)o2)c(C(=O)O)cc1OC | i | i | i | i | i | i
Cc1cc2ccccc2n1CCNC(=O)c1ccccc1 | i | i | i | i | i | i
COc1ccc(NC(=O)c2cc(-c3ccc(C)o3)nc3ccccc23)cc1OC | 68[fluorescence artefact?] | i | 79[fluorescence artefact?] | i | i | i
CN1CCc2nc(SCC(=O)Nc3cccc(F)c3)c(C#N)c(-c3cccs3)c2C1 | nt | i | nt | nt | 55.8 | nt
Cc1csc(C(C#N)C(=O)c2cc3ccccc3o2)n1 (stereo not given) | i | i | i | i | i | i
COc1cccc2c1C(=O)c1c(O)c3c(c(O)c1C2=O)C[C@@](O)(C(=O)CO)C[C@H]3O[C@H]1C[C@@H](N)[C@H](O)[C@@H](C)O1.[W] | nt | nt | nt | i | nt | nt
O=C(Nc1ccc(Cl)c(Cl)c1)N1CC=CCC1 | i | nt | i | i | nt | i
O=S(=O)(Nc1ccc(-n2cccc2)cc1)c1ccccc1 | nt | i | nt | nt | i | nt
COc1ccc(-n2c(SCC(=O)Nc3cc(C)on3)nc3c(c2=O)SCC3)cc1 | i | i | i | i | i | i
CSc1ccc(C2C(C#N)=C(N)Oc3c2ccc(=O)c2c(C)oc(C)c32)cc1 (stereo not given) | 58 | i | 78 | i | 43 | i
Cc1ccc(-c2csc3nnc(SCC(=O)Nc4nsc(-c5ccccc5)n4)n23)cc1 | i | i | i | i | i | i
O=S(=O)(O)c1cc(O)c2c(O)c(N=Nc3cccc4ccccc34)c(S(=O)(=O)O)cc2c1 | nt | nt | nt | i | nt | nt
CCOC(=O)c1nn(-c2ccc(C)cc2)cc1C(=O)c1ccccc1 | nt | i | nt | nt | i | nt
Cc1ccc(S(=O)(=O)NNC(=O)c2cc3cc4ccccc4nc3s2)cc1 | nt | i | nt | nt | i | nt
O=C1C(O)CC2c3ccccc3CC3(CCCC3)N12 (stereo not given) | i | i | i | i | i | 235.2
COc1cc(OC)cc(-c2nc3ccccc3c(=O)o2)c1 | i | i | i | i | i | i
SMILES | ERb coact inh | FAK blocker | ERa SRC1 inh | Smad3 inh | HIV Rev-RRE inh | ERa coact pot
O=C(c1ccc(Cl)cc1)c1oc2ccccc2c1CS(=O)c1ccccc1 (stereo not given) | nt | i | nt | nt | i | nt
COc1cccc(C(=O)Nc2ccc3nc(N4CCN(c5ncccn5)CC4)cc(C)c3c2)c1OC | nt | i | nt | nt | i | nt
COC(=O)c1ccc(CSc2nc3c(c(=O)n2-c2ccc(C)cc2)SCC3)o1 | i | nt | i | i | nt | 336[fluorescence artefact?]
Cn1nc(SCC(=O)O)sc1=S | i | i | 70[fluorescence artefact?] | i | 140[fluorescence artefact?] | i
O=C(CN(C(=O)CSc1nc2ccccc2o1)c1cccc(F)c1)NC1CCCCC1 | nt | i | nt | nt | i | nt
Cc1oc(-c2ccc(Cl)cc2)nc1CN1CCCC(C(=O)NCc2cccnc2)C1 (stereo not given) | 53 | i | i | i | i | i
CCC(=O)N1CCCn2c1nc1ccccc12 | i | i | i | i | i | i
COc1ccc(Cl)cc1-c1nc(-c2ccc(Br)o2)no1 | i | i | 58.7[fluorescence artefact?] | i | i | 277.0[fluorescence artefact?]
COCCCNC(=O)CS(=O)(=O)Cc1nc(-c2ccccc2C)oc1C | nt | i | nt | nt | i | nt
CCOc1cc(-c2cc(-c3ccc(C)cc3)nc(N)c2C#N)ccc1O | i | i | i | i | 38.9 | i
COc1cc(C(=O)Nc2cnc(NC(=O)C(C)C)cc2C)cc(OC)c1OC | 51.8 | i | i | i | i | i
CCN1C(=O)C(O)(CC(=O)c2ccc3c(c2)OCCO3)c2ccccc21 (stereo not given) | i | i | i | i | i | i
Cc1ccc(SCN2CCCCC2)cc1 (tested in a mixture with another compound) | nt | nt | nt | i | nt | nt
Cc1ccc(S(=O)(=O)N2CCOCC2)cc1C(=O)N1c2ccccc2Sc2ccccc21 | nt | i | nt | nt | i | nt
C[C@@H](SCc1ccccc1)C(=O)O | nt | nt | nt | i | nt | nt
CCOC(=O)C(C(=O)NCCCN1CCOCC1)C1CCCCC1 (stereo not given) | i | 19 | i | i | i | i
Cc1nnc(NC(=O)Cc2cccs2)s1 | 73[fluorescence artefact?] | i | 74 | i | i | i
Cc1cc(O)c(-c2cc(O)c(C)cc2O)cc1O | nt | nt | nt | 83 | nt | nt
Cc1ccc(-c2noc(CCC(=O)Nc3ccc(C)cn3)n2)cc1 | i | i | i | i | i | 252.9
CC1(C)CC(=O)c2c(n(-c3cccc4ccccc34)ccc2=O)C1 | i | i | i | i | i | i
CCCn1nnc(NC(=O)c2cc(Br)cc(Br)c2OC)n1 | i | i | i | i | i | i
CC(=O)c1cc(NC(=O)c2ccc(C)cc2)c(=O)oc1/C=C/N(C)C | nt | i | nt | nt | 122.3[fluorescence artefact?] | nt
O=C(O)CCn1cnc2c(=S)nc[nH]c21 | nt | nt | nt | 53 | nt | nt
Clc1ccccc1NN(Cc1ccncc1)c1ccccc1Cl | nt | nt | nt | i | nt | nt
COc1cc(NC(=O)CSc2nnc(-c3ccncc3)n2C2CCCCC2)ccc1NC(=O)c1ccco1 | nt | i | nt | nt | i | nt
CCOc1ccc(OCC)c(NC(=O)CSc2nc3ccccc3c(=O)n2C)c1 | i | i | 50.2[fluorescence artefact?] | i | i | i
CC1=NN(Cc2ccccc2)C(=O)/C1=C\c1ccc(N(C)C)cc1 | nt | i | nt | nt | i | nt
CCN(CC(=O)NC1CCCC1)S(=O)(=O)c1ccc(C)cc1 | i | i | 94.9[fluorescence artefact?] | i | i | i
COc1ccc(C(=O)Nc2cc(C(C)=O)c(/C=C/N(C)C)oc2=O)cc1 | nt | i | nt | nt | 121.8[fluorescence artefact?] | nt
